Calls of active or inactive are those of the source. The calls are words filed in the database; no cut-off is given here.

Data set [1] is described as follows: Drug uptake in skin tumor of F1 mouse implanted with mouse S37 cells assessed as normalized fluorescence at 2.5 mg/kg, iv measured after 15 mins post injection in presence of He-Ne laser radiation by local fluorescence spectroscopic analysis. To be noted: in vivo, 0.25 h. It counts as ADME, organism-based. Summed up:
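S37 sarcoma-bearing immunocompetent F1 mice (18−22 g) given PS 2.5 mg/kg iv. Animals sacrificed at 0.25, 0.5, 2, 4 and 24 h, with three animals per time point. Skin, tumor and organ samples were read ex vivo by contact local fluorescence spectroscopy under He−Ne 632.8 nm excitation. Integrated 640−900 nm emission was normalized to the backscattered laser signal to give FN.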

Data set [2] is described as follows: Drug uptake in spleen tumor of F1 mouse implanted with mouse S37 cells assessed as normalized fluorescence at 2.5 mg/kg, iv measured after 24 hrs post injection in presence of He-Ne laser radiation by local fluorescence spectroscopic analysis. Format: ADME, organism-based. To be noted: in vivo. Put shortly:
(§1)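 Single iv dose of 2.5 mg/kg given to F1 mice bearing S37 sarcoma. Skin, muscle, liver, kidney, spleen and tumor taken from three animals each at 0.25, 0.5, 2, 4 and 24 h and read ex vivo by contact local fluorescence spectroscopy. He–Ne 632.8 nm excitation; 640–900 nm integral normalized to backscattered laser signal (FN).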

Data set [3] is described as follows: Phototoxicity against mouse S37 cells implanted in F1 mouse assessed as tumor growth inhibition at 2.5 mg/kg, iv preincubated for 15 mins with subsequent 150 J/cm2 irradiation measured on day 15 post irradiation relative to control. It counts as functional. To be noted: S37, light or radiation study, read-out: TGI. Summed up: (§2)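 S37 sarcoma mice treated on day 7 of tumor growth with compound iv; tumors 140–160 mm3 beforehand, droperidol 0.25 mg ip as anesthetic. LED irradiation at 800 ± 21 nm, 100 mW/cm2, 150 J/cm2, given 15 or 30 min after dosing. Controls got iv 0.9% NaCl. Volume = d1×d2×d3×0.52; TGI = […]×100%.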

A short description of data set [4]: Phototoxicity against mouse S37 cells implanted in F1 mouse assessed as tumor growth inhibition at 2.5 mg/kg, iv preincubated for 15 mins with subsequent 150 J/cm2 irradiation measured on day 18 post irradiation relative to control. It counts as functional. As to conditions: S37, light or radiation study, read-out: TGI. Summed up:
as §2

A short description of data set [5]: Phototoxicity against mouse S37 cells implanted in F1 mouse assessed as tumor growth inhibition at 2.5 mg/kg, iv preincubated for 15 mins with subsequent 150 J/cm2 irradiation measured on day 20 post irradiation relative to control. It counts as functional. To be noted: S37, light or radiation study, read-out: TGI. Put shortly: as §2
The nature of data set [6]: Phototoxicity against mouse S37 cells implanted in F1 mouse assessed as tumor growth inhibition at 5 mg/kg, iv preincubated for 15 mins with subsequent 150 J/cm2 irradiation measured on day 15 post irradiation relative to control. As to conditions: S37, light or radiation study, read-out: TGI. It counts as functional. Summed up: as §2
Data set [7] can be described thus: Phototoxicity against mouse S37 cells implanted in F1 mouse assessed as tumor growth inhibition at 5 mg/kg, iv preincubated for 15 mins with subsequent 150 J/cm2 irradiation measured on day 20 post irradiation relative to control. It counts as functional. As to conditions: S37, light or radiation study, read-out: TGI. Summed up: as §2
The nature of data set [8]: Drug uptake in kidney tumor of F1 mouse implanted with mouse S37 cells assessed as normalized fluorescence at 2.5 mg/kg, iv measured after 24 hrs post injection in presence of He-Ne laser radiation by local fluorescence spectroscopic analysis. Format: ADME, organism-based. As to conditions: in vivo. Summed up: as §1
Data set [9] is described as follows: Phototoxicity against mouse S37 cells implanted in F1 mouse assessed as tumor growth inhibition at 5 mg/kg, iv preincubated for 30 mins with subsequent 150 J/cm2 irradiation measured on day 8 post irradiation relative to control. It counts as functional. As to conditions: S37, light or radiation study, read-out: TGI. Summed up: as §2
Data set [10] in a line: Phototoxicity against mouse S37 cells implanted in F1 mouse assessed as tumor growth inhibition at 5 mg/kg, iv preincubated for 30 mins with subsequent 150 J/cm2 irradiation measured on day 20 post irradiation relative to control. Format: functional. As to conditions: S37, light or radiation study, read-out: TGI. Put shortly:
as §2

The nature of data set [11]: Phototoxicity against rat Sarcoma M1 cells implanted in rat assessed as volume of tumor parenchyma at 2.5 mg/kg, ip administered as single dose on day 11 after inoculation followed by 300 J/cm2 irradiation after 2.5 to 3 hrs measured on day 1 post photodynamic therapy by hematoxylin and eosin staining based assay (reference value: 69 +/- 6%). It counts as functional. Put shortly: (§3)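 Rat M1 sarcoma was implanted subcutaneously in the left thigh, with randomisation on day 10. A single 2.5 mg/kg ip dose was given on day 11, then 810 nm laser (0.51 W/cm2, 300 J/cm2, 10 min) after 2.5−3 h. Tumours were sectioned on days 1, 3 and 12 after PDT (controls days 12, 14, 23), five animals per point. Parenchyma and necrotic zone volumes were estimated on hematoxylin and eosin staining.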

Data set [12] in a line: Phototoxicity against rat Sarcoma M1 cells implanted in rat assessed as apoptotic index at 2.5 mg/kg, ip administered as single dose on day 11 after inoculation followed by 300 J/cm2 irradiation after 2.5 to 3 hrs measured on day 1 post photodynamic therapy (reference value: 0.29 +/- 0.02 %). It counts as functional. Put shortly: (§4)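 Rats with M1 sarcoma implanted subcutaneously in the left thigh were randomized on day 10, 25 per group. Single ip dose of 2.5 mg/kg on day 11; laser irradiation 2.5–3 h later at 810 nm, 0.51 W/cm2, 300 J/cm2, 10 min over a 1.5 cm field. Five rats sampled per time point for H&E histology, PCNA immunohistochemistry (1:200) and tumor volume. Untreated controls; Student's test, p < 0.05.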

Data set [13] in a line: Phototoxicity against rat Sarcoma M1 cells implanted in rat assessed as volume of tumor parenchyma at 2.5 mg/kg, ip administered as single dose on day 11 after inoculation followed by 300 J/cm2 irradiation after 2.5 to 3 hrs measured on day 3 post photodynamic therapy by hematoxylin and eosin staining based assay (reference value: 70 +/- 4%). Format: functional. Put shortly: as §3

Data set [14] in a line: Phototoxicity against rat Sarcoma M1 cells implanted in rat assessed as apoptotic index at 2.5 mg/kg, ip administered as single dose on day 11 after inoculation followed by 300 J/cm2 irradiation after 2.5 to 3 hrs measured on day 3 post photodynamic therapy (reference value: 0.31 +/- 0.02%). It counts as functional. Put shortly: as §4
A short description of data set [15]: Phototoxicity against rat Sarcoma M1 cells implanted in rat assessed as volume of tumor necrotic zones at 2.5 mg/kg, ip administered as single dose on day 11 after inoculation followed by 300 J/cm2 irradiation after 2.5 to 3 hrs measured on day 12 post photodynamic therapy (reference value: 44 +/- 3%). Format: functional. Put shortly: as §3
Data set [16] is described as follows: Phototoxicity against rat Sarcoma M1 cells implanted in rat assessed as volume of PCNA-positive cells in tumor parenchyma at 2.5 mg/kg, ip administered as single dose on day 11 after inoculation followed by 300 J/cm2 irradiation after 2.5 to 3 hrs measured on day 12 post photodynamic therapy (reference value: 72 +/- 5%). Format: functional. Summed up: as §4

Data set [17] can be described thus: Phototoxicity against rat Sarcoma M1 cells implanted in rat assessed as apoptotic index at 2.5 mg/kg, ip administered as single dose on day 11 after inoculation followed by 300 J/cm2 irradiation after 2.5 to 3 hrs measured on day 12 post photodynamic therapy (reference value: 0.37 +/- 0.06%). It counts as functional. Summed up:
as §4

The next data set deals with Sarcoma M1. Briefly: Phototoxicity against rat Sarcoma M1 cells implanted in rat assessed as coagulative tumor necrosis at 2.5 mg/kg, ip administered as single dose on day 11 post inoculation followed by 300 J/cm2 irradiation after 2.5 to 3 hrs measured on day 2 post photodynamic therapy by hematoxylin and eosin staining based assay. Format: functional, organism-based.

For the compound `CCCO/N=C(\C)c1c(C)c2cc3nc(c4c5[nH]c(cc6nc(cc1[nH]2)[C@H](C)[C@H]6CC)c(C)c5C(=O)N(OCCC)C4=O)[C@@H](CCC(=O)OC)[C@@H]3C`, in [1], the Flu intensity came to 2.2 RU. In data set [2], the Drug uptake result is on record as “Active”. In addition, the inhibition in vivo at 2.5 mg/kg in data set [3], in data set [4] and in data set [5] was 100% throughout. The inhibition in vivo at 5 mg/kg in [6] and in data set [7] was 100% throughout.
Regarding `CCCO/N=C(\C)c1c(C)c2cc3nc(c4c5[nH]c(cc6nc(cc1[nH]2)[C@@H](C)[C@@H]6CC)c(C)c5C(=O)N(OCCC)C4=O)[C@H](CCC(=O)NCCSSCCNC(=O)CC[C@@H]1c2nc(cc4[nH]c(cc5nc(cc6[nH]c7c2C(=O)N(OCCC)C(=O)c7c6C)[C@H](CC)[C@H]5C)c(/C(C)=N/OCCC)c4C)[C@H]1C)[C@H]3C`, in data set [8], the Drug uptake result is “Active”. Also, the inhibition in vivo at 5 mg/kg in data set [9] and in [10] was 100% throughout. In addition, the Activity in data set [11] amounted to 39%; in [12], 0.39%; in [13], 23%; in data set [14], 0.43%; in data set [15], 71%; in data set [16], 39%. The Activity in [17] stood at 0.42%. The result in the data set with Sarcoma M1 was Active.

The record behind these values is ChEMBL document CHEMBL4024769, “Synthesis and Investigation of Photophysical and Biological Properties of Novel S-Containing Bacteriopurpurinimides” (J Med Chem, 2017).
